Each structure is given as a SMILES string. pIC50: −log10 of the molar value.

The term pIC50 denotes the IC50 on a negative log10 scale, so that one unit is a factor of ten. High values mean a low IC50, low ones a high IC50. As usually defined, the inhibition is the share of the control response that was lost under treatment.

Chain of Vascular endothelial growth factor receptor 2 (P35968 whole entry, the tested form may be a part): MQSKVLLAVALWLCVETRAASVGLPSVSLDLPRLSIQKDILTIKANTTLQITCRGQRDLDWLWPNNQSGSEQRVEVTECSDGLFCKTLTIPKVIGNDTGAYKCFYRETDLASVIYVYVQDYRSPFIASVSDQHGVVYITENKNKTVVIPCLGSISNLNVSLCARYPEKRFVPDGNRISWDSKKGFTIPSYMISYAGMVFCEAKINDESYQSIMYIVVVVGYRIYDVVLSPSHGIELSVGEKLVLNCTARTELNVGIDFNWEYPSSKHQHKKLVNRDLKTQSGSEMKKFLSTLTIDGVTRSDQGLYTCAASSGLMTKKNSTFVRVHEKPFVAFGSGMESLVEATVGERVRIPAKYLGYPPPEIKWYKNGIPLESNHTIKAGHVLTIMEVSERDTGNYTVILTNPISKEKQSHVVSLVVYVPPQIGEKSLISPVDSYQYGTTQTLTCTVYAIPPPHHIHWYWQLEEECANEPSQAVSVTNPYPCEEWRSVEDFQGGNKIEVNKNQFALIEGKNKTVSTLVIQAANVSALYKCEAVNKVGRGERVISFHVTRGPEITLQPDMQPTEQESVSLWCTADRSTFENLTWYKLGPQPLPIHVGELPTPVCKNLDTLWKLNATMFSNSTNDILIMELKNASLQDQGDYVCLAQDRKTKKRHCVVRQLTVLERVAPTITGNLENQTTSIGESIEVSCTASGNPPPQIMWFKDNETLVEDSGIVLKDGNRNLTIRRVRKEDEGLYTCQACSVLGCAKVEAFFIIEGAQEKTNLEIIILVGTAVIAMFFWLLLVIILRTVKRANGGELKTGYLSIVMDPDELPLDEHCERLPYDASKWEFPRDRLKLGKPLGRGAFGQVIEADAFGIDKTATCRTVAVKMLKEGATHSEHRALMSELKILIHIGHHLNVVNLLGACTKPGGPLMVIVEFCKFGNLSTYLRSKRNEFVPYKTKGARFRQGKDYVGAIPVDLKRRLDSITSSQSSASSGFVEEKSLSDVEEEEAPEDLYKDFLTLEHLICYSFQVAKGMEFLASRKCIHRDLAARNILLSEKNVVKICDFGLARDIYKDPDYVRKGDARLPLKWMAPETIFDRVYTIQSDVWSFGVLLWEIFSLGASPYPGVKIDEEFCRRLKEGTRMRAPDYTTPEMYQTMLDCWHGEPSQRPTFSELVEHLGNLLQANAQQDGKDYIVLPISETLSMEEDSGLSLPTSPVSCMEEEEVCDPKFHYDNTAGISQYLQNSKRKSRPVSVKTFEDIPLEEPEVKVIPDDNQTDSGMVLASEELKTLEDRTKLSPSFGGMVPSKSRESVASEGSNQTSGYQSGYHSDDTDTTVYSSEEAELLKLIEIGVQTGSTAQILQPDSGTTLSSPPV

In one data set the target is Vascular endothelial growth factor receptor 2 (Homo sapiens, UniProt P35968). The experiment in a line: Inhibition of N-terminal GST-tagged human VEGFR2 cytoplasmic domain (790 to 1356 residues) expressed in baculovirus expression system using FAM-22 peptide as substrate incubated for 10 mins followed by substrate addition by caliper method. In outline:
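Compounds (DMSO stocks 40 μM–0.2 nM, ten levels) tested in duplicate. Enzyme preincubated with compound 10 min at room temperature, then FAM-P22 peptide/ATP added and incubated at 28 °C. Stopped with EDTA-containing buffer. IC50 obtained by four-parameter Hill fit; staurosporine as reference.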
`COc1cc2c(Nc3ccc(Br)cc3F)ncnc2cc1OCC1CCN(C(=O)Cn2cncc2[N+](=O)[O-])CC1`: the pIC50 is 7.57.
As to `COc1cc2c(Nc3ccc(Br)cc3F)ncnc2cc1OCCOCCOCCNC(=O)Cn1cnc([N+](=O)[O-])n1`, the pIC50 is 6.66.
As to `COc1cc2c(Nc3ccc(Br)cc3F)ncnc2cc1OCCNC(=O)Cn1cnc([N+](=O)[O-])n1`, the pIC50 is 7.06.
As to `COc1cc2c(Nc3ccc(C)c(Br)c3)ncnc2cc1OCCOCCOCCNC(=O)Cn1cnc([N+](=O)[O-])n1`, the pIC50 was 6.61.

The target of another data set is Epidermal growth factor receptor (Homo sapiens, UniProt P00533). Kind of data set: Inhibition of N-terminal GST-tagged human EGFR cytoplasmic domain (669 to 1210 residues) expressed in baculovirus expression system using FAM-22 peptide as substrate incubated for 10 mins followed by substrate addition by caliper method.
Chain of Epidermal growth factor receptor (P00533 whole entry, the tested form may be a part): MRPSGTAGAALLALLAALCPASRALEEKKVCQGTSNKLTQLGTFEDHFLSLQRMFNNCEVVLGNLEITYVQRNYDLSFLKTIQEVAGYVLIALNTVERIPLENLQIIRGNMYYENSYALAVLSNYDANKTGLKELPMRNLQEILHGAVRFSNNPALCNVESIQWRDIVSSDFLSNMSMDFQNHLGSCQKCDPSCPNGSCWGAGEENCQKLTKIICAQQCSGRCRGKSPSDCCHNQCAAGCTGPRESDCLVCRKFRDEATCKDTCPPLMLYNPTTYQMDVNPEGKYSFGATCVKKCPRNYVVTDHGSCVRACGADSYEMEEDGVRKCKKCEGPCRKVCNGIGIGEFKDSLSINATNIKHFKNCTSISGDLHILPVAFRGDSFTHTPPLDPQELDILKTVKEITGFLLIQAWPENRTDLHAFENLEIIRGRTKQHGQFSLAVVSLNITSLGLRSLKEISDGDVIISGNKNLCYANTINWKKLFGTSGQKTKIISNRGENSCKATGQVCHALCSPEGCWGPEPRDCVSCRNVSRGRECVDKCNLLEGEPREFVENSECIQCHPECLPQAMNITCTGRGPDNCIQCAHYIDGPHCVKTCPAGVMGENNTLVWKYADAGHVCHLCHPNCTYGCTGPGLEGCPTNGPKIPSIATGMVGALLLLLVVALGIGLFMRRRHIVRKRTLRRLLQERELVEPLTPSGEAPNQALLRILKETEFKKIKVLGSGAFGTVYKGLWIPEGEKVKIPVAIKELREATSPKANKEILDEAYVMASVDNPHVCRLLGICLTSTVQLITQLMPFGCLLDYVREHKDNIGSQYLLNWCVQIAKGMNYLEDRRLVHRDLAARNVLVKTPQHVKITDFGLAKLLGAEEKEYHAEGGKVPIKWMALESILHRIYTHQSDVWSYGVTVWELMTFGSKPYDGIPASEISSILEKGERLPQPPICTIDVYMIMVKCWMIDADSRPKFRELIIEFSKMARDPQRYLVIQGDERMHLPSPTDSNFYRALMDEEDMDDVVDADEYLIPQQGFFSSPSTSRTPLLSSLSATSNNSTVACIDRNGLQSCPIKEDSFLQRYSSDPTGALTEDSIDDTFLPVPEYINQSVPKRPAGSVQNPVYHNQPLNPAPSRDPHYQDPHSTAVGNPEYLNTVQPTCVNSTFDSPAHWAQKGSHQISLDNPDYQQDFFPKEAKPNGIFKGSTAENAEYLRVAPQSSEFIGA
The compound `COc1cc2c(Nc3ccc(Br)cc3F)ncnc2cc1OCC1CCN(C(=O)Cn2cncc2[N+](=O)[O-])CC1` gave a pIC50 of 8.49.
`COc1cc2c(Nc3ccc(Br)cc3F)ncnc2cc1OCCOCCOCCNC(=O)Cn1cnc([N+](=O)[O-])n1` showed a negative logarithm of the IC50 (pIC50) of 8.31.
For the compound `COc1cc2c(Nc3ccc(Br)cc3F)ncnc2cc1OCCNC(=O)Cn1cnc([N+](=O)[O-])n1`, the pIC50 is 7.36.
Same read-out and setting: for `COc1cc2c(Nc3ccc(C)c(Br)c3)ncnc2cc1OCCOCCOCCNC(=O)Cn1cnc([N+](=O)[O-])n1` the value was 8.20.

Tested on in the next data set: not listed separately
The experiment in a line: Cytotoxicity against human A549 cells assessed as inhibition of cell growth at 0.5 uM after 48 hrs under normoxic condition by CCk-8 assay relative to control. In kind it is cell-based. The method in brief: (§1)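 RPMI-1640 with 10% fetal calf serum. Compounds dissolved in DMSO. Hypoxia produced chemically with cobalt(II) chloride; normoxic wells received no CoCl2. Viability read by CCK-8 (WST-8) at 450 nm, and inhibition ratio calculated against untreated control.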
Consider `COc1cc2c(Nc3ccc(Br)cc3F)ncnc2cc1OCCOCCOCCNC(=O)Cn1cnc([N+](=O)[O-])n1`, for which the inhibition at 48 h, 0.5 µM turned out to be 16%.
Consider `COc1cc2c(Nc3ccc(Br)cc3F)ncnc2cc1OCCNC(=O)Cn1cnc([N+](=O)[O-])n1`, for which the inhibition at 48 h, 0.5 µM was determined as 14.9%.

Tested on in a further data set: not listed separately
The experiment in a line: Cytotoxicity against human NCI-H446 cells assessed as inhibition of cell growth at 0.5 uM after 48 hrs under normoxic condition by CCk-8 assay relative to control. In kind it is cell-based. The method in brief: as §1
In the case of `COc1cc2c(Nc3ccc(Br)cc3F)ncnc2cc1OCCOCCOCCNC(=O)Cn1cnc([N+](=O)[O-])n1`, the inhibition at 48 h, 0.5 µM amounted to 20.4%.
On to `COc1cc2c(Nc3ccc(Br)cc3F)ncnc2cc1OCCNC(=O)Cn1cnc([N+](=O)[O-])n1`, for which the inhibition at 48 h, 0.5 µM came out at 16.8%.

The subject of a further data set is A549. Kind of data set: Antiproliferative activity against human A549 cells assessed as inhibition of cell growth at 0.5 uM after 48 hrs under hypoxic condition (200 uM CoCl2) by CCk-8 assay relative to control (reference value: 59.94%). In kind it is functional. The method in brief: as §1
For the compound `COc1cc2c(Nc3ccc(Br)cc3F)ncnc2cc1OCCOCCOCCNC(=O)Cn1cnc([N+](=O)[O-])n1`, the “inhibition (INH)” value was determined as 74.36%.
Still for that read-out and setting: under `COc1cc2c(Nc3ccc(Br)cc3F)ncnc2cc1OCCNC(=O)Cn1cnc([N+](=O)[O-])n1` stands 72.99%.

For a further data set, the system named is NCI-H446. Kind of data set: Antiproliferative activity against human NCI-H446 cells assessed as inhibition of cell growth at 0.5 uM after 48 hrs under hypoxic condition (200 uM CoCl2) by CCk-8 assay relative to control (reference value: 65.84%). Type of data set: functional. The method in brief:
as §1
Take `COc1cc2c(Nc3ccc(Br)cc3F)ncnc2cc1OCCOCCOCCNC(=O)Cn1cnc([N+](=O)[O-])n1`: the “inhibition (INH)” value was found to be 78.81%.
Turning to `COc1cc2c(Nc3ccc(Br)cc3F)ncnc2cc1OCCNC(=O)Cn1cnc([N+](=O)[O-])n1`, the “inhibition (INH)” value is 76.34%.

The next data set has as its system A549. Kind of data set: Antiproliferative activity against human A549 cells assessed as inhibition of cell growth at 0.5 uM in hypoxia condition (200 uM CoCl2) and under irradiation at 8 Gy for 24 hrs and measured after 24 hrs by CCK8 assay (reference value: 64.135%). In kind it is functional. (In general: Tetrazolium assays rely on reduction of a dye to a coloured formazan, in cell work by metabolically active cells.)
Consider `COc1cc2c(Nc3ccc(Br)cc3F)ncnc2cc1OCCOCCOCCNC(=O)Cn1cnc([N+](=O)[O-])n1`, for which the “inhibition (INH)” value came out at 80.36%.
As for `COc1cc2c(Nc3ccc(Br)cc3F)ncnc2cc1OCCNC(=O)Cn1cnc([N+](=O)[O-])n1`, the inhibition (INH) came to 80.3%.

Another data set concerns NCI-H446. The experiment in a line: Antiproliferative activity against human NCI-H446 cells assessed as inhibition of cell growth at 0.5 uM in hypoxia condition (200 uM CoCl2) and under irradiation at 8 Gy for 24 hrs and measured after 24 hrs by CCK8 assay (reference value: 68.77%). Type of data set: functional.
Consider `COc1cc2c(Nc3ccc(Br)cc3F)ncnc2cc1OCCOCCOCCNC(=O)Cn1cnc([N+](=O)[O-])n1`, for which the “inhibition (INH)” value worked out at 84.92%.
With `COc1cc2c(Nc3ccc(Br)cc3F)ncnc2cc1OCCNC(=O)Cn1cnc([N+](=O)[O-])n1`, the “inhibition (INH)” value was determined as 79.03%.

The test system of the next data set is A549. Kind of data set: Antiproliferative activity against human A549 cells assessed as hypoxic sensitive enhancement ratio in presence of CoCl2. Type of data set: functional.
For `COc1cc2c(Nc3ccc(Br)cc3F)ncnc2cc1OCCOCCOCCNC(=O)Cn1cnc([N+](=O)[O-])n1`, the Ratio worked out at 1.2.
In the case of `COc1cc2c(Nc3ccc(Br)cc3F)ncnc2cc1OCCNC(=O)Cn1cnc([N+](=O)[O-])n1`, the Ratio was found to be 1.19.

The next data set deals with A549. Kind of data set: Antiproliferative activity against human A549 cells assessed as hypoxic sensitive enhancement ratio in presence of Cocl2 under irradiation. Type of data set: functional.
Regarding `COc1cc2c(Nc3ccc(Br)cc3F)ncnc2cc1OCCOCCOCCNC(=O)Cn1cnc([N+](=O)[O-])n1`, the Ratio is 0.9.
Regarding `COc1cc2c(Nc3ccc(Br)cc3F)ncnc2cc1OCCNC(=O)Cn1cnc([N+](=O)[O-])n1`, the Ratio is 0.9.

The test system of the next data set is NCI-H446. The experiment in a line: Antiproliferative activity against human NCI-H446 cells assessed as hypoxic sensitive enhancement ratio in presence of CoCl2. Type of data set: functional.
`COc1cc2c(Nc3ccc(Br)cc3F)ncnc2cc1OCCOCCOCCNC(=O)Cn1cnc([N+](=O)[O-])n1`: the Ratio turned out to be 1.08.
Consider `COc1cc2c(Nc3ccc(Br)cc3F)ncnc2cc1OCCNC(=O)Cn1cnc([N+](=O)[O-])n1`, for which the Ratio came out at 1.07.

The test system of another data set is NCI-H446. The experiment in a line: Antiproliferative activity against human NCI-H446 cells assessed as hypoxic sensitive enhancement ratio in presence of Cocl2 under irradiation. Type of data set: functional.
For `COc1cc2c(Nc3ccc(Br)cc3F)ncnc2cc1OCCOCCOCCNC(=O)Cn1cnc([N+](=O)[O-])n1`, the Ratio was 0.91.
Consider `COc1cc2c(Nc3ccc(Br)cc3F)ncnc2cc1OCCNC(=O)Cn1cnc([N+](=O)[O-])n1`, for which the Ratio was determined as 0.85.

The values above are taken from ChEMBL document CHEMBL4359867, “Design, synthesis and biological evaluation of novel 4-anilinoquinazoline derivatives as hypoxia-selective EGFR and VEGFR-2 dual inhibitors” (Eur J Med Chem, 2019).
